# Results reported in ChEMBL document CHEMBL1125359, “omega-[(4,6-Diphenyl-2-pyridyl)oxy]alkanoic acid derivatives: a new family of potent and orally active LTB4 antagonists” (J Med Chem, 1992).
# How the values were obtained:
# [1] = biological target: T1, Leukotriene B4 receptor 1 (Homo sapiens, UniProt Q15722); assay: Inhibition of LTB4-induced elastase release in human polymorphonuclear leukocytes; type: functional, cell-based
# [2] = biological target: T1, Leukotriene B4 receptor 1; assay: Inhibition of [3H]-LTB4 binding to Leukotriene B4 receptor in the human polymorphonuclear leukocytes.
# In short: (§1)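 PMNs from normal donors' peripheral blood, isolated by dextran T500 sedimentation, Ficoll-Hypaque centrifugation and hypotonic lysis. Cells incubated with 0.5 nM [3H]LTB4 (173 Ci/mmol) for 15 min at 0 °C across a range of compound concentrations. Percent inhibition of specific binding measured; IC50 derived graphically, mean of three replicates, mostly on one cell preparation.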
# [3] = biological target: T1, Leukotriene B4 receptor 1; assay: Inhibition of [3H]LTB4 binding to Leukotriene B4 receptor of human polymorphonuclear leukocytes; in short: as §1
# [4] = biological target: Leukotriene B4 receptor 1 (Cavia porcellus); assay: Inhibition of [3H]LTB4 binding to Leukotriene B4 receptor in the guinea pig spleen membranes.
# T1 sequence (Q15722 whole entry): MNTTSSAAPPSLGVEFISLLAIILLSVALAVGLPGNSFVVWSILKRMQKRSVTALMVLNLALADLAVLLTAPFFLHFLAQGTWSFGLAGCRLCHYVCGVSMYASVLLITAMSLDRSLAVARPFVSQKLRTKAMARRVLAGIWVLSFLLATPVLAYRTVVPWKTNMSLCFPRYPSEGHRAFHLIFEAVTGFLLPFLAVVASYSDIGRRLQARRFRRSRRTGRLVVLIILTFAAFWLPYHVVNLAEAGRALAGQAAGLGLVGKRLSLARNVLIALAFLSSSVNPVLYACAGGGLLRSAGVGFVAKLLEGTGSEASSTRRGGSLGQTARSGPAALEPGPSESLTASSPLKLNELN
IC50 [1] [nM],IC50 [2] [nM],IC50 [3] [nM],IC50 [4] [nM],Compound
40,–,6,–,CC(CCCCOc1cc(-c2ccccc2)cc(-c2ccccc2Cl)n1)C(=O)O (centres undefined)
1000,–,–,2,COc1ccc(/C=C/CCCCOc2ccc(C(=O)c3cccc(C(=O)O)c3)cc2CCC(=O)O)cc1
1000,100,–,–,COC(=O)CCCCCOc1cc(-c2ccccc2)cc(-c2ccccc2)n1
100,60,–,–,CC(C)(CCCCCCOc1cc(-c2ccccc2)cc(-c2ccccc2)n1)C(=O)O
70,18,–,–,CC(CCCCOc1cc(-c2ccccc2)cc(-c2ccccc2F)n1)C(=O)O (centres undefined)
–,600,–,–,O=C(O)CCCCCOc1cc(-c2ccc([N+](=O)[O-])cc2)cc(-c2ccccc2)n1
22,30,–,–,CC(CCCCOc1cc(-c2ccccc2)cc(-c2ccccc2)n1)C(=O)O (centres undefined)
120,6.6,–,–,CC(CCCCOc1cc(-c2ccc3c(c2)OCO3)cc(-c2ccccc2)n1)C(=O)O (centres undefined)
15,9.5,–,–,CC(C)(CCCCOc1cc(-c2ccc(N)cc2)cc(-c2ccccc2)n1)C(=O)O
12,12,–,–,CC(CCCCOc1cc(-c2ccc3c(c2)OCO3)cc(-c2ccccc2Cl)n1)C(=O)O (centres undefined)

# Continued, compound first:
Compound,IC50 [1] [nM],IC50 [2] [nM],IC50 [3] [nM],IC50 [4] [nM]
O=C(O)CCCCCCOc1cc(-c2ccccc2)cc(-c2ccccc2)n1,2500,15,–,–
O=C(O)CCCCCOc1cc(-c2ccccc2)cc(-c2ccc(F)cc2)n1,> 10000,30,–,–
O=C(O)CCCCCOc1cc(-c2ccc3c(c2)OCO3)cc(-c2ccccc2)n1,2000,6,–,–
O=C(O)CCCCCOc1cc(-c2ccccc2)cc(-c2ccccc2)n1,2000,30,–,–
O=C(O)CCCCCOc1cc(-c2ccc(NC(=O)C(F)(F)F)cc2)cc(-c2ccccc2)n1,> 10000,–,–,–
CC(C)(CCCCOc1cc(-c2ccccc2)cc(-c2ccccc2)n1)c1nnn[nH]1,8,20,–,–
NC(=O)CCCCCOc1cc(-c2ccccc2)cc(-c2ccccc2)n1,–,150,–,–
O=C(O)CCCCCOc1cc(-c2ccccc2Cl)cc(-c2ccccc2)n1,> 10000,–,–,–
O=C(O)CCCCOc1cc(-c2ccccc2)cc(-c2ccccc2)n1,20000,300,–,–
